In brackets after ≈: the same amount, converted by molar mass.
Key:
Interstitial collagenase = biological target: T1, Interstitial collagenase (Homo sapiens, UniProt P03956); test: Inhibition potency was determined by fluorescence-based peptide assay against matrix metalloprotease-1; parameters: species or system Escherichia coli
T1 sequence (P03956 whole entry): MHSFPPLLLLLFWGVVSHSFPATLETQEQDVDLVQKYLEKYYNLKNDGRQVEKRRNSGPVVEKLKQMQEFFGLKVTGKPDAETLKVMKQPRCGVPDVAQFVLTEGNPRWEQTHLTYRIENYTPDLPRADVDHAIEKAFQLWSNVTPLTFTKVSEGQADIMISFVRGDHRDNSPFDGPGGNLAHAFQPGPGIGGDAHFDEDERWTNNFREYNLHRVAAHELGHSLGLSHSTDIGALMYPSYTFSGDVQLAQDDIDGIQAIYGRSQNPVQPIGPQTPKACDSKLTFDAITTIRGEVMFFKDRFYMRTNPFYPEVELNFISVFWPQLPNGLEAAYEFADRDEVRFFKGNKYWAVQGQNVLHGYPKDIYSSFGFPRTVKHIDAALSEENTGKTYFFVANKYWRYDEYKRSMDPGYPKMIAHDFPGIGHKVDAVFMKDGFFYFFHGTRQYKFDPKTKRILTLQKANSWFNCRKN
Summary of the method: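 Recombinant MMP-1 catalytic domain expressed in E. coli, refolded 1 h in 200 mM NaCl, 50 mM Tris, 5 mM CaCl2, 10 μM ZnSO4, 0.01% Brij 35, pH 7.6, and assayed at 1.0 nM in the same buffer. Enzyme preincubated 20 min at room temperature with inhibitor (eleven-point 3-fold dilutions). Reaction started with fluorogenic Dnp-Pro-Cha-Gly-Cys(Me)-His-Ala-Lys(Nma)-NH2; ex 343/em 450 nm; IC50 (nM).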

Stromelysin-1 = Stromelysin-1 (Homo sapiens, UniProt P08254); test: Inhibition potency was determined by fluorescence-based peptide assay against matrix metalloprotease-3; parameters: species or system Escherichia coli
Summary of the method: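 Full-length active MMP-3 expressed in E. coli, refolded 1 h in 200 mM NaCl, 50 mM Tris, 5 mM CaCl2, 10 μM ZnSO4, 0.01% Brij 35, pH 7.6, used at 5 nM in the same buffer. Preincubated 20 min at room temperature with inhibitor across eleven 3-fold dilutions, then fluorogenic Dnp-Pro-Cha-Gly-Cys(Me)-His-Ala-Lys(Nma)-NH2 added; product read at ex 343/em 450 nm; IC50 (nM).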

[1] = biological target: Matrix metalloproteinase-9 (Homo sapiens, UniProt P14780); test: Inhibition potency was determined by fluorescence-based peptide assay against matrix metalloprotease-9
Summary of the method: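 Catalytic domain of proMMP-9 purified from baculovirus-infected T. ni cell media, 0.1 nM in 200 mM NaCl, 50 mM Tris, 5 mM CaCl2, 10 μM ZnSO4, 0.01% Brij 35, pH 7.6. Preincubated with inhibitor 20 min at room temperature; fluorogenic Dnp-Pro-Cha-Gly-Cys(Me)-His-Ala-Lys(Nma)-NH2 added; fluorescence ex 343/em 450 nm; eleven-point 3-fold dilutions give IC50 (nM).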

[2] = biological target: Disintegrin and metalloproteinase domain-containing protein 17 (Homo sapiens, UniProt P78536); test: Inhibition of TACE using scintillation proximity assay (SPA)
Mus musculus [3] = test: Inhibition of soluble TNF-alpha production in LPS-Stimulated mice by administration of 40 mg/kg compound per orally; type: functional; settings: route oral
Summary of the method: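 Female C3H/hen mice gavaged at 40 mg/kg (5 mL/kg, homogenized suspension in 0.5% HPMC/0.1% Tween 80) 10 min before ip LPS 0.2 mg/kg in PBS. Killed at 90 min; vena cava plasma TNF-α by ELISA. Percent inhibition vs vehicle group, n = 7 each, 2-sided t-test.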

[4] = Solubility in simulated gastric fluid; type: physicochemical; settings: read-out: S
Mus musculus [5] = test: Inhibition of soluble TNF-alpha production in LPS-Stimulated mice by administration of 40 mg/kg compound subcutaneously; type: functional; settings: sc, route subcutaneous
Summary of the method: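 Female C3H/hen mice given 40 mg/kg sc (0.2 mL; DMSO stock into 0.9% NaCl/30% Trappsol HPB-20, final 1% DMSO) 10 min before ip LPS 0.2 mg/kg in PBS. Plasma from vena cava at 90 min, TNF-α by ELISA; percent inhibition vs vehicle controls, n = 7 per group, 2-sided t-test.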

Rattus norvegicus = species: Rattus norvegicus; test: Inhibition of TNF alpha production in rat Zymosan inflammation model; type: functional
Summary of the method: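 Male Lewis rats given single sc dose (50 mg/kg) as aqueous suspension in 5% EtOH, 5% propylene glycol, 10% Cremephore, 10% Molecusol (5 mL/kg), 10 min before intrapleural zymosan (0.5 mg in 0.25 mL H2O).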

Stromelysin-1, sequence (P08254 whole entry): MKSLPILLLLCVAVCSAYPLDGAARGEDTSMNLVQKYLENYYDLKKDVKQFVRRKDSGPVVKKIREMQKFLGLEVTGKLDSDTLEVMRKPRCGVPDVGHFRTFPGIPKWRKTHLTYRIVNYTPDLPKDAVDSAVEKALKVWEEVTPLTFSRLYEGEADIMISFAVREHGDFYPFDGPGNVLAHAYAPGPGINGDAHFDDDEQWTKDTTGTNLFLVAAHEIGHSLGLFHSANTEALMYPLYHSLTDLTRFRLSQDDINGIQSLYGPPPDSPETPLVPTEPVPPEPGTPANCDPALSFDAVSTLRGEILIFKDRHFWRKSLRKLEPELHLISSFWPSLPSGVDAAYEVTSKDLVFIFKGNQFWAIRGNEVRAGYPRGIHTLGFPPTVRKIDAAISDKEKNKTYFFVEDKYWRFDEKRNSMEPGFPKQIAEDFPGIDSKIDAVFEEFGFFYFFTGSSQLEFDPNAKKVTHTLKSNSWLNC
Disintegrin and metalloproteinase domain-containing protein 17, sequence (P78536 whole entry, the tested form may be a part): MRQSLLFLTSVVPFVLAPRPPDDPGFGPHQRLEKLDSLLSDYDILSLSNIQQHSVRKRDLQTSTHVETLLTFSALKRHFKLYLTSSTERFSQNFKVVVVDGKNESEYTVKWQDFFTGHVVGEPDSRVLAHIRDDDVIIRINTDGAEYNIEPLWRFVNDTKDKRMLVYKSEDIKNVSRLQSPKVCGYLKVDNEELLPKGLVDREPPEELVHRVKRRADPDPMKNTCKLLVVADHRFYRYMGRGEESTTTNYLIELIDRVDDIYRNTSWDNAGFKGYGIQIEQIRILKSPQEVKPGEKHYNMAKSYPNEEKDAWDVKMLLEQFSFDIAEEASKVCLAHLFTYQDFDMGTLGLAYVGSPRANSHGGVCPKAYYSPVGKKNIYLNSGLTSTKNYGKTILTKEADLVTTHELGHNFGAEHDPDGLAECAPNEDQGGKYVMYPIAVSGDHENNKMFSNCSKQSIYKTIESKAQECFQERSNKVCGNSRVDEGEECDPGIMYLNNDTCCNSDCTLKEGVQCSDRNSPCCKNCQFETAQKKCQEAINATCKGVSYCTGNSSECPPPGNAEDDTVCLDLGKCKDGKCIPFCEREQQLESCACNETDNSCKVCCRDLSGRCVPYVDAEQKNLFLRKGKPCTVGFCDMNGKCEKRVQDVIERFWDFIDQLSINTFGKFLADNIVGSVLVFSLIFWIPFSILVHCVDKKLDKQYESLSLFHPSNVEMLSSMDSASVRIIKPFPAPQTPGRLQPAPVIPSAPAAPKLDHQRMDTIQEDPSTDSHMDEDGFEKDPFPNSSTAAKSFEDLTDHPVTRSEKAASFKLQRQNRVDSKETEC
Matrix metalloproteinase-9, sequence (P14780 whole entry, the tested form may be a part): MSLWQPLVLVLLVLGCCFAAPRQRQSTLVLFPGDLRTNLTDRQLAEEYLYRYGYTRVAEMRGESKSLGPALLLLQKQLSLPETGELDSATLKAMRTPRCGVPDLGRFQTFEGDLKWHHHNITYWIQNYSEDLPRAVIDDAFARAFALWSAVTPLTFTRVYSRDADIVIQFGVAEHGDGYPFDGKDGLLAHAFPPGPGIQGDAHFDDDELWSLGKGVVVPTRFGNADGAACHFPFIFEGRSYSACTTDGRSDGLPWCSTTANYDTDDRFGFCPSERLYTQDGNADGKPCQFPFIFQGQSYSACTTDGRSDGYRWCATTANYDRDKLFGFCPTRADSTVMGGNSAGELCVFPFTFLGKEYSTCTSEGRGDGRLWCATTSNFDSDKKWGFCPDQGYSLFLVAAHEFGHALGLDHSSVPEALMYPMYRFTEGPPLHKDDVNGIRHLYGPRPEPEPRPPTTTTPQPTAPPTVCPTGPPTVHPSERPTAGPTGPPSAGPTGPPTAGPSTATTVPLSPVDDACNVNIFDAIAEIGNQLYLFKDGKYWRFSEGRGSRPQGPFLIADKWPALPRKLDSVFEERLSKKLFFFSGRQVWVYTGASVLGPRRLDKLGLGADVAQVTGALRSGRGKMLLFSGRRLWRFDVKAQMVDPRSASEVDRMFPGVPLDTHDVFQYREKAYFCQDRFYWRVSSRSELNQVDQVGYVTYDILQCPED

SMILES | IC50 (Interstitial collagenase) [nM] | IC50 (Stromelysin-1) [nM] | IC50 [1] [nM] | IC50 [2] [nM] | inhibition in vivo at 40 mg/kg (Mus musculus [3]) [%] | solubility [4] [µg/mL] | inhibition in vivo at 40 mg/kg (Mus musculus [5]) [%] | Inhibition (Rattus norvegicus) [%]
CCC[C@@H]([C@@H](Cc1ccc(C)s1)C(=O)N[C@@H](CCC/N=C(/N)NS(=O)(=O)c1ccccn1)C(=O)Nc1nccs1)N(O)C=O | > 2700 | 218 | 379 | 11 |  |  |  | 
CCC[C@@H]([C@@H](CC(C)C)C(=O)N[C@@H](CCC/N=C(/N)NS(=O)(=O)c1ccccn1)C(=O)Nc1nccs1)N(O)C=O | 76 | 84 | 43 | 6 | -28 |  |  | 
N/C(=N/CCC[C@H](NC(=O)[C@H](CC1CCCCC1)[C@H](CCC(F)(F)F)N(O)C=O)C(=O)Nc1nccs1)N[N+](=O)[O-] | 110 | 214 | 49 | 5 | -24 | 54 (≈ 88.7 µM) | 73 | 
CCC[C@@H]([C@@H](Cc1ccc(C)s1)C(=O)N[C@@H](CCC/N=C(/N)N[N+](=O)[O-])C(=O)Nc1nccs1)N(O)C=O | > 2500 | 79 | 190 |  |  |  |  | 
CC1CCC(C[C@@H](C(=O)N[C@@H](CCC/N=C(/N)N[N+](=O)[O-])C(=O)Nc2nccs2)[C@H](C(C)C)N(O)C=O)CC1 (stereo partly drawn) | 85 | 76 | 35 |  | -6 | 210 (≈ 369 µM) | 71 | 
CC(C)C[C@@H](C(=O)N[C@H](C(=O)Nc1nccs1)[C@H](C)CC/N=C(/N)N[N+](=O)[O-])[C@H](C)N(O)C=O | 38 | 273 | 19 | 7 | -2 | > 850 |  | 
NC(=NCCC[C@H](NC(=O)[C@H](CC1CCCCC1)[C@H](C1CC1)N(O)C=O)C(=O)Nc1nccs1)N[N+](=O)[O-] | 144 | 1490 | 602 | 22 | -3 | 920 (≈ 1660 µM) | 56 | 
CCC[C@@H]([C@@H](CC(C)C)C(=O)N[C@H](C(=O)Nc1nccs1)[C@H](C)CC/N=C(/N)N[N+](=O)[O-])N(O)C=O | 24 | 47 | 13 | 5 | -10 |  |  | 
CC(C)C[C@@H](C(=O)N[C@H](C(=O)Nc1nccs1)[C@H](C)CC/N=C(/N)NS(C)(=O)=O)[C@H](CCC(F)(F)F)N(O)C=O | 52 | 17 | 22 | 8 | -5 |  |  | 
CCC[C@@H]([C@@H](CC1CCC(C)CC1)C(=O)N[C@@H](CCC/N=C(/N)N[N+](=O)[O-])C(=O)Nc1nccs1)N(O)C=O (stereo partly drawn) | 188 | 200 | 115 | 9 | -19 | 160 (≈ 281 µM) | 64 | 
CCC[C@@H]([C@@H](CC(C)C)C(=O)N[C@@H](CCC/N=C(/N)N[N+](=O)[O-])C(=O)Nc1nccs1)N(O)C=O | 34 | 31 | 13 |  | -29 | > 1600 | 96 | 30
CCC[C@@H]([C@@H](CC1CCCCC1)C(=O)N[C@@H](CCC/N=C(/N)N[N+](=O)[O-])C(=O)Nc1nccs1)N(O)C=O | 108 | 203 | 55 | 8 | -27 | 330 (≈ 595 µM) | 72 | 
CCC[C@@H]([C@@H](CC(C)C)C(=O)N[C@H](C(=O)Nc1nccs1)[C@H](C)CCN=C(N)NS(C)(=O)=O)N(O)C=O | 57 | 156 | 48 | 6 | 28 |  |  | 
CC(C)C[C@@H](C(=O)N[C@@H](CCC/N=C(/N)N[N+](=O)[O-])C(=O)Nc1nccs1)[C@H](Cc1ccccc1)N(O)C=O | 26 | 31 | 11 |  |  |  |  | 

Second part, led by results:

IC50 (Interstitial collagenase) [nM] | IC50 (Stromelysin-1) [nM] | IC50 [1] [nM] | IC50 [2] [nM] | SMILES | inhibition in vivo at 40 mg/kg (Mus musculus [3]) [%] | solubility [4] [µg/mL] | inhibition in vivo at 40 mg/kg (Mus musculus [5]) [%] | Inhibition (Rattus norvegicus) [%]
8.1 | 49 | 12 | 35 | CC(C)C[C@@H](C(=O)N[C@H](C(=O)Nc1nccs1)[C@H](C)CC/N=C(/N)NS(C)(=O)=O)[C@H](C(C)C)N(O)C=O | 7 |  |  | 
18 | 169 | 8.5 | 12 | CC(C)C[C@@H](C(=O)N[C@H](C(=O)Nc1nccs1)[C@H](C)CC/N=C(/N)NS(C)(=O)=O)[C@H](C)N(O)C=O | -3 | > 2130 |  | 
21 | 62 | 22 | 42 | CC(C)C[C@@H](C(=O)N[C@@H](CCC/N=C(/N)NS(C)(=O)=O)C(=O)Nc1nccs1)[C@H](C(C)C)N(O)C=O |  |  |  | 
96 | 115 | 71 | 16 | CC1CCC(C[C@@H](C(=O)N[C@@H](CCCN=C(N)NS(=O)(=O)c2ccccn2)C(=O)Nc2nccs2)[C@H](C(C)C)N(O)C=O)CC1 (stereo partly drawn) | -9 |  |  | 
100 | 122 | 51 | 7.9 | CCC[C@@H]([C@@H](CC(C)C)C(=O)N[C@@H](CCCN=C(N)NS(C)(=O)=O)C(=O)Nc1nccs1)N(O)C=O |  | > 1130 |  | 
133 | 282 | 143 | 6 | CCC[C@@H]([C@@H](CC1CCC(C)CC1)C(=O)N[C@@H](CCCN=C(N)NS(=O)(=O)c1ccccn1)C(=O)Nc1nccs1)N(O)C=O (stereo partly drawn) |  | 160 (≈ 241 µM) |  | 
122 | 155 | 89 | 14 | CC1CCC(C[C@@H](C(=O)N[C@@H](CCCN=C(N)NS(C)(=O)=O)C(=O)Nc2nccs2)[C@H](C(C)C)N(O)C=O)CC1 (stereo partly drawn) | 32 | 1400 (≈ 2330 µM) |  | 
